Experimental data reported in ChEMBL document CHEMBL3271970, “Radiopharmaceuticals. 16. Halogenated dopamine analogs. Synthesis and radiolabeling of 6-iododopamine and tissue distribution studies in animals” (J Med Chem, 1976).

Assays:
Rattus norvegicus [1] = test: Biodistribution in adrenal cortex of rat assessed per organ at 3.6 x 10^-8 mol, iv measured after 5 mins; format: ADME, organism-based; settings: in vivo
Summary of the method: (§1)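 [131I]-6-iododopamine in water or saline, used within 30 min of preparation. Injected iv at 3.6 × 10^-8 mol/rat. Rats killed by ether overdose at 5, 30 or 60 min, or at 2, 4 or 24 h. Tissue radioactivity expressed as % dose/organ, mean ± SD of four rats.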

[2] = Biodistribution in adrenal cortex of mongrel dog assessed per organ at 1.29 x 10^-6 mol, iv measured after 2 hrs; format: ADME, organism-based, Canis lupus familiaris; settings: in vivo
Summary of the method: (§2)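 Radioiodinated ([123I] or [131I]) 6-iododopamine in water or saline, used within 30 min of preparation. Given iv at 1.29 × 10^-6 mol/dog; one dog per time point, killed at 2 or 24 h. Large organs counted as three samples and averaged; adrenals and thyroid taken intact and counted. Expressed as % dose/organ.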

Mus musculus [3] = test: Biodistribution in thyroid gland of mouse assessed per organ at 8 to 11 x 10^-8 mol, iv measured after 240 mins; format: ADME, organism-based; settings: in vivo, 4 h
Summary of the method: (§3)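 Tracer labelled with either 123I or 131I, in water or saline, used within 30 min of preparation. Mice dosed iv at 8-11 × 10^-8 mol/mouse and killed by ether overdose. Organs counted as % dose/organ ± SD, n = 3-10 mice per time point.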

Kidney [4] = test: Biodistribution in kidney of rat assessed per organ at 3.6 x 10^-8 mol, iv measured after 2 hrs; format: ADME, organism-based; settings: in vivo; summary of the method: as §1
Adrenal medulla [5] = test: Biodistribution in adrenal medulla of rat assessed per organ at 3.6 x 10^-8 mol, iv measured after 2 hrs; format: ADME, organism-based; settings: in vivo; summary of the method: as §1
Mus musculus [6] = test: Biodistribution in adrenal gland of mouse assessed per organ at 8 to 11 x 10^-8 mol, iv measured after 15 mins; format: ADME, organism-based; settings: in vivo, 0.25 h
Summary of the method: (§4)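 [131I]- or [123I]-6-iododopamine in water or saline, used within 30 min of preparation. Injected iv at 8-11 × 10^-8 mol/mouse. Mice killed by ether overdose at 5-240 min; 3-10 mice per time point. Tissue radioactivity expressed as % dose/organ ± SD.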

Rattus norvegicus [7] = test: Biodistribution in thyroid gland of rat assessed per organ at 3.6 x 10^-8 mol, iv measured after 24 hrs; format: ADME, organism-based; settings: in vivo
Summary of the method: (§5)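 [131I]-labelled tracer in water or saline, injected within 30 min of preparation. Rats given 3.6 × 10^-8 mol/rat iv, killed by ether overdose at each time point. Organs excised and radioactivity counted as % dose/organ, mean ± SD of four rats.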

Liver [8] = test: Biodistribution in liver of rat assessed per organ at 3.6 x 10^-8 mol, iv measured after 2 hrs; format: ADME, organism-based; settings: in vivo; summary of the method: as §5
Mus musculus [9] = test: Biodistribution in thyroid gland of mouse assessed per organ at 8 to 11 x 10^-8 mol, iv measured after 60 mins; format: ADME, organism-based; settings: in vivo, 1 h; summary of the method: as §3
[10] = Biodistribution in adrenal medulla of mongrel dog assessed per organ at 1.29 x 10^-6 mol, iv measured after 2 hrs; format: ADME, organism-based, Canis lupus familiaris; settings: in vivo; summary of the method: as §2
Liver [11] = test: Biodistribution in liver of mouse assessed per organ at 8 to 11 x 10^-8 mol, iv measured after 120 mins; format: ADME, organism-based; settings: in vivo, 2 h; summary of the method: as §4
Mus musculus [12] = test: Biodistribution in adrenal gland of mouse assessed per organ at 8 to 11 x 10^-8 mol, iv measured after 5 mins; format: ADME, organism-based; settings: in vivo; summary of the method: as §4
Mus musculus [13] = test: Biodistribution in adrenal gland of mouse assessed per organ at 8 to 11 x 10^-8 mol, iv measured after 240 mins; format: ADME, organism-based; settings: in vivo, 4 h; summary of the method: as §4
Adrenal medulla [14] = test: Biodistribution in adrenal medulla of rat assessed per organ at 3.6 x 10^-8 mol, iv measured after 30 mins; format: ADME, organism-based; settings: in vivo, 0.5 h; summary of the method: as §1
Liver [15] = test: Biodistribution in liver of rat assessed per organ at 3.6 x 10^-8 mol, iv measured after 4 hrs; format: ADME, organism-based; settings: in vivo; summary of the method: as §5
Mus musculus [16] = test: Biodistribution in thyroid gland of mouse assessed per organ at 8 to 11 x 10^-8 mol, iv measured after 15 mins; format: ADME, organism-based; settings: in vivo, 0.25 h; summary of the method: as §3
Liver [17] = test: Biodistribution in liver of rat assessed per organ at 3.6 x 10^-8 mol, iv measured after 24 hrs; format: ADME, organism-based; settings: in vivo; summary of the method: as §5
Rattus norvegicus [18] = test: Biodistribution in adrenal cortex of rat assessed per organ at 3.6 x 10^-8 mol, iv measured after 60 mins; format: ADME, organism-based; settings: in vivo, 1 h; summary of the method: as §1
Liver [19] = test: Biodistribution in liver of rat assessed per organ at 3.6 x 10^-8 mol, iv measured after 30 mins; format: ADME, organism-based; settings: in vivo, 0.5 h; summary of the method: as §5
Kidney [20] = test: Biodistribution in kidney of mouse assessed per organ at 8 to 11 x 10^-8 mol, iv measured after 5 mins; format: ADME, organism-based; settings: in vivo; summary of the method: as §4
Kidney [21] = test: Biodistribution in kidney of mouse assessed per organ at 8 to 11 x 10^-8 mol, iv measured after 15 mins; format: ADME, organism-based; settings: in vivo, 0.25 h; summary of the method: as §4
Liver [22] = test: Biodistribution in liver of mouse assessed per organ at 8 to 11 x 10^-8 mol, iv measured after 240 mins; format: ADME, organism-based; settings: in vivo, 4 h; summary of the method: as §4
Rattus norvegicus [23] = test: Biodistribution in adrenal cortex of rat assessed per organ at 3.6 x 10^-8 mol, iv measured after 24 hrs; format: ADME, organism-based; settings: in vivo; summary of the method: as §1
[24] = Biodistribution in kidney of mongrel dog assessed per organ at 1.29 x 10^-6 mol, iv measured after 2 hrs; format: ADME, organism-based, Canis lupus familiaris; settings: in vivo; summary of the method: as §2
Liver [25] = test: Biodistribution in liver of mouse assessed per organ at 8 to 11 x 10^-8 mol, iv measured after 5 mins; format: ADME, organism-based; settings: in vivo; summary of the method: as §4
Blood [26] = test: Biodistribution in blood of rat at 3.6 x 10^-8 mol, iv measured after 5 mins; format: ADME, organism-based; settings: in vivo
Summary of the method: (§6)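 [131I]-6-iododopamine in water or saline, used within 30 min of preparation. Injected iv at 3.6 × 10^-8 mol/rat. Rats killed by ether overdose at 5 min to 24 h. Blood radioactivity expressed as % dose/g, mean ± SD of four rats.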

Blood [27] = test: Biodistribution in blood of rat at 3.6 x 10^-8 mol, iv measured after 60 mins; format: ADME, organism-based; settings: in vivo, 1 h; summary of the method: as §6
Kidney [28] = test: Biodistribution in kidney of rat assessed per organ at 3.6 x 10^-8 mol, iv measured after 60 mins; format: ADME, organism-based; settings: in vivo, 1 h; summary of the method: as §1
[29] = Biodistribution in kidney of mongrel dog assessed per organ at 1.29 x 10^-6 mol, iv measured after 24 hrs; format: ADME, organism-based, Canis lupus familiaris; settings: in vivo; summary of the method: as §2
Liver [30] = test: Biodistribution in liver of mouse assessed per organ at 8 to 11 x 10^-8 mol, iv measured after 30 mins; format: ADME, organism-based; settings: in vivo, 0.5 h; summary of the method: as §4
Mus musculus [31] = test: Biodistribution in thyroid gland of mouse assessed per organ at 8 to 11 x 10^-8 mol, iv measured after 5 mins; format: ADME, organism-based; settings: in vivo; summary of the method: as §3
[32] = Biodistribution in adrenal medulla of mongrel dog assessed per organ at 1.29 x 10^-6 mol, iv measured after 24 hrs; format: ADME, organism-based, Canis lupus familiaris; settings: in vivo; summary of the method: as §2
Liver [33] = test: Biodistribution in liver of mouse assessed per organ at 8 to 11 x 10^-8 mol, iv measured after 60 mins; format: ADME, organism-based; settings: in vivo, 1 h; summary of the method: as §4
Rattus norvegicus [34] = test: Biodistribution in thyroid gland of rat assessed per organ at 3.6 x 10^-8 mol, iv measured after 5 mins; format: ADME, organism-based; settings: in vivo; summary of the method: as §5
Kidney [35] = test: Biodistribution in kidney of rat assessed per organ at 3.6 x 10^-8 mol, iv measured after 4 hrs; format: ADME, organism-based; settings: in vivo; summary of the method: as §1

For `Br.NCCc1cc(O)c(O)cc1[131I]`, the Drug uptake (Rattus norvegicus [1]) was 0.0098 %ID, the Drug uptake [2] was 0.0092 %ID and the Drug uptake (Mus musculus [3]) was 0.158 %ID. The Drug uptake (Kidney [4]) was 0.168 %ID, the Drug uptake (Adrenal medulla [5]) was 0.0035 %ID and the Drug uptake (Mus musculus [6]) was 0.015 %ID. For the same molecule, the Drug uptake (Rattus norvegicus [7]) was 0.65 %ID, the Drug uptake (Liver [8]) was 0.33 %ID and the Drug uptake (Mus musculus [9]) was 0.066 %ID. The Drug uptake [10] was 0.0062 %ID, the Drug uptake (Liver [11]) was 0.84 %ID and the Drug uptake (Mus musculus [12]) was 0.03 %ID. It also gave a Drug uptake (Mus musculus [13]) of 0.012 %ID, a Drug uptake (Adrenal medulla [14]) of 0.0138 %ID and a Drug uptake (Liver [15]) of 0.265 %ID. It also gave a Drug uptake (Mus musculus [16]) of 0.067 %ID, a Drug uptake (Liver [17]) of 0.072 %ID and a Drug uptake (Rattus norvegicus [18]) of 0.007 %ID. The Drug uptake (Liver [19]) was 2.36 %ID, the Drug uptake (Kidney [20]) was 8.03 %ID and the Drug uptake (Kidney [21]) was 3.44 %ID. For the same molecule, the Drug uptake (Liver [22]) was 0.94 %ID, the Drug uptake (Rattus norvegicus [23]) was 0.000081 %ID and the Drug uptake [24] was 0.77 %ID. For the same molecule, the Drug uptake (Liver [25]) was 7.1 %ID, the Drug uptake (Blood [26]) was 0.66 %ID and the Drug uptake (Blood [27]) was 0.131 %ID. It also gave a Drug uptake (Kidney [28]) of 0.72 %ID, a Drug uptake [29] of 0.075 %ID and a Drug uptake (Liver [30]) of 2.4 %ID. It also gave a Drug uptake (Mus musculus [31]) of 0.094 %ID, a Drug uptake [32] of 0.0021 %ID and a Drug uptake (Liver [33]) of 1.04 %ID. The Drug uptake (Rattus norvegicus [34]) was 0.029 %ID and the Drug uptake (Kidney [35]) was 0.194 %ID.
